Results: ChEMBL document CHEMBL3102784, “Salicylanilide diethyl phosphates: synthesis, antimicrobial activity and cytotoxicity” (Bioorg Med Chem, 2014)
≈ marks a conversion by molar mass, not a printed value. Calls of active or inactive are those of the source. The rule behind the calls is not given here.

Key:
[1] = system: Mycobacterium kansasii; assay: Antimycobacterial activity against Mycobacterium kansasii My 235/80 after 21 days; type: functional; settings: My 235/80, 504 h
In short: (§1)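 Micromethod MIC in Šula's semisynthetic medium at 37 °C. Compounds added in DMSO at 1000 down to 0.032 µmol/L. Isoniazid standard in sterile water at 0.5–250 µmol/L. Inocula: H37Rv 10^3, M. avium 10^5, M. kansasii 10^4. Read at 14 and 21 d, plus 7 d for M. kansasii.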

[2] = system: Mycobacterium tuberculosis; assay: Antimycobacterial activity against Mycobacterium tuberculosis H37Rv My 331/88 after 14 days; type: functional; settings: H37Rv My 331/88, 336 h; in short: as §1
[3] = system: Candida albicans; assay: Antifungal activity against Candida albicans ATCC 44859 after 48 hrs by broth microdilution method; type: functional; settings: ATCC 44859, 48 h
In short: (§2)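 Broth microdilution in RPMI 1640 with glutamine, fluconazole as reference. For yeasts, MIC is ≥80% growth reduction (IC80) versus control. For filamentous fungi, the value is expressed as IC50. Readings at 24 and 48 h.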

[4] = system: Mycobacterium avium; assay: Antimycobacterial activity against isoniazid, rifampicin, ethambutol and ofloxacin-resistant Mycobacterium avium My 330/88 after 21 days; type: functional; settings: My 330/88, 504 h; in short: as §1
[5] = system: Lichtheimia corymbifera; assay: Antifungal activity against Absidia corymbifera 272 after 48 hrs by broth microdilution method; type: functional; settings: Lichtheimia corymbifera, 272, 48 h; in short: as §2
[6] = system: Mycobacterium kansasii; assay: Antimycobacterial activity against Mycobacterium kansasii 6509/96 after 14 days; type: functional; settings: 6509/96, 336 h; in short: as §1
[7] = system: Escherichia coli; assay: Antibacterial activity against Escherichia coli CCM 4517 at 500 micromol/L after 24 to 48 hrs by broth microdilution method; type: functional, organism-based
In short: (§3)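 Broth microdilution in Mueller–Hinton broth, compounds dissolved in DMSO, tested over a dilution series from 500 downward. MIC taken as ≥95% growth reduction (IC95) versus drug-free control. Benzylpenicillin comparator. Readings at 24 and 48 h.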

[8] = system: Staphylococcus aureus; assay: Antibacterial activity against Staphylococcus aureus CCM 4516/08 after 48 hrs by broth microdilution method; type: functional; settings: CCM 4516/08, 48 h; in short: as §3
[9] = system: Mycobacterium avium; assay: Antimycobacterial activity against isoniazid, rifampicin, ethambutol and ofloxacin-resistant Mycobacterium avium My 330/88 after 14 days; type: functional; settings: My 330/88, 336 h; in short: as §1
[10] = system: Klebsiella pneumoniae; assay: Antibacterial activity against ESBL-positive Klebsiella pneumoniae J 14368/08 at 500 micromol/L after 24 to 48 hrs by broth microdilution method; type: functional, organism-based; in short: as §3
[11] = system: Pichia kudriavzevii; assay: Antifungal activity against Candida krusei E28 after 24 hrs by broth microdilution method; type: functional; settings: E28, 24 h; in short: as §2
[12] = system: Aspergillus fumigatus; assay: Antifungal activity against Aspergillus fumigatus 231 after 24 hrs by broth microdilution method; type: functional; settings: Aspergillus fumigatus, 231, 24 h; in short: as §2
[13] = system: Staphylococcus epidermidis; assay: Antibacterial activity against Staphylococcus epidermidis H 6966/08 after 24 hrs by broth microdilution method; type: functional; settings: H 6966/08, 24 h; in short: as §3
[14] = system: Mycobacterium kansasii; assay: Antimycobacterial activity against Mycobacterium kansasii 6509/96 after 7 days; type: functional; settings: 6509/96, 168 h; in short: as §1
[15] = system: Enterococcus sp.; assay: Antibacterial activity against Enterococcus sp. J 14365/08 at 500 micromol/L after 24 to 48 hrs by broth microdilution method; type: functional, organism-based; in short: as §3
[16] = system: Staphylococcus epidermidis; assay: Antibacterial activity against Staphylococcus epidermidis H 6966/08 after 48 hrs by broth microdilution method; type: functional; settings: H 6966/08, 48 h; in short: as §3
[17] = system: Trichosporon asahii; assay: Antifungal activity against Trichosporon asahii 1188 after 24 hrs by broth microdilution method; type: functional; settings: Trichosporon asahii, 1188, 24 h; in short: as §2
[18] = system: HepG2; assay: Cytotoxicity against human HepG2 cells after 24 hrs by CellTiter assay; type: cell-based; settings: HepG2, 24 h
In short: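 HepG2 cells (passage 27–33) in MEM with 10% FBS, L-glutamine and NEAA, seeded at 1×10^4 per well. Treated next day with compounds at 0.1–100 µM (or 0.1–25 µmol/L), triplicates, <1% DMSO, for 24 h at 37 °C, 5% CO2. MTS reagent added for 2 h, absorbance read at 490 nm. IC50 taken against untreated (100%) and 10% DMSO (0%) controls.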

[19] = system: Trichophyton mentagrophytes; assay: Antifungal activity against Trichophyton mentagrophytes 445 after 72 hrs by broth microdilution method; type: functional; settings: Trichophyton mentagrophytes, 445, 72 h
In short: (§4)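 Filamentous dermatophyte tested by broth microdilution in RPMI 1640 with glutamine, fluconazole as reference. Value expressed as IC50 relative to growth control. Read at 72 and 120 h.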

[20] = system: Candida albicans; assay: Antifungal activity against Candida albicans ATCC 44859 after 24 hrs by broth microdilution method; type: functional; settings: ATCC 44859, 24 h; in short: as §2
[21] = system: Trichosporon asahii; assay: Antifungal activity against Trichosporon asahii 1188 after 48 hrs by broth microdilution method; type: functional; settings: Trichosporon asahii, 1188, 48 h; in short: as §2
[22] = system: Staphylococcus aureus; assay: Antibacterial activity against methicillin-resistant Staphylococcus aureus H 5996/08 after 24 hrs by broth microdilution method; type: functional; settings: H 5996/08, 24 h; in short: as §3
[23] = system: Mycobacterium kansasii; assay: Antimycobacterial activity against Mycobacterium kansasii 6509/96 after 21 days; type: functional; settings: 6509/96, 504 h; in short: as §1
[24] = system: Mycobacterium kansasii; assay: Antimycobacterial activity against Mycobacterium kansasii My 235/80 after 7 days; type: functional; settings: My 235/80, 168 h; in short: as §1
[25] = system: Klebsiella pneumoniae; assay: Antibacterial activity against Klebsiella pneumoniae D 11750/08 at 500 micromol/L after 24 to 48 hrs by broth microdilution method; type: functional, organism-based; in short: as §3
[26] = system: Staphylococcus aureus; assay: Antibacterial activity against methicillin-resistant Staphylococcus aureus H 5996/08 after 48 hrs by broth microdilution method; type: functional; settings: H 5996/08, 48 h; in short: as §3
[27] = system: Nakaseomyces glabratus; assay: Antifungal activity against Candida glabrata 20/I at 500 micromol/L after 24 to 48 hrs by broth microdilution method; type: functional, organism-based; in short: as §2
[28] = system: Pseudomonas aeruginosa; assay: Antibacterial activity against Pseudomonas aeruginosa CCM 1961 at 500 micromol/L after 24 to 48 hrs by broth microdilution method; type: functional, organism-based; in short: as §3
[29] = system: Mycobacterium kansasii; assay: Antimycobacterial activity against Mycobacterium kansasii My 235/80 after 14 days; type: functional; settings: My 235/80, 336 h; in short: as §1
[30] = system: Trichophyton mentagrophytes; assay: Antifungal activity against Trichophyton mentagrophytes 445 after 120 hrs by broth microdilution method; type: functional; settings: Trichophyton mentagrophytes, 445, 120 h; in short: as §4
[31] = system: Mycobacterium tuberculosis; assay: Antimycobacterial activity against Mycobacterium tuberculosis H37Rv My 331/88 after 21 days; type: functional; settings: H37Rv My 331/88, 504 h; in short: as §1
[32] = system: Pichia kudriavzevii; assay: Antifungal activity against Candida krusei E28 after 48 hrs by broth microdilution method; type: functional; settings: E28, 48 h; in short: as §2
[33] = system: Candida tropicalis; assay: Antifungal activity against Candida tropicalis 156 at 500 micromol/L after 24 to 48 hrs by broth microdilution method; type: functional, organism-based; in short: as §2
[34] = system: Aspergillus fumigatus; assay: Antifungal activity against Aspergillus fumigatus 231 after 48 hrs by broth microdilution method; type: functional; settings: Aspergillus fumigatus, 231, 48 h; in short: as §2
[35] = system: Staphylococcus aureus; assay: Antibacterial activity against Staphylococcus aureus CCM 4516/08 after 24 hrs by broth microdilution method; type: functional; settings: CCM 4516/08, 24 h; in short: as §3
[36] = system: Lichtheimia corymbifera; assay: Antifungal activity against Absidia corymbifera 272 after 24 hrs by broth microdilution method; type: functional; settings: Lichtheimia corymbifera, 272, 24 h; in short: as §2

Q: With `CCOP(=O)(OCC)Oc1ccc(Cl)cc1C(=O)Nc1cccc(C(F)(F)F)c1` as the compound, how does the MIC [1] read?
A: 8 µM (≈ 3.61 µg/mL)

Q: And the MIC [2]?
A: 2 µM (≈ 0.904 µg/mL)

Q: And the MIC80 [3]?
A: > 500 µM

Q: And the MIC [4]?
A: 16 µM (≈ 7.23 µg/mL)

Q: What about the MIC50 [5] of the same compound?
A: > 500 µM

Q: What about the MIC [6] of the same compound?
A: 8 µM (≈ 3.61 µg/mL)

Q: And the Activity [7]?
A: inactive

Q: And the MIC95 [8]?
A: > 500 µM

Q: What about the MIC [9] of the same compound?
A: 16 µM (≈ 7.23 µg/mL)

Q: What about the Activity [10] of the same compound?
A: inactive

Q: And the MIC80 [11]?
A: > 500 µM

Q: What about the MIC50 [12] of the same compound?
A: > 500 µM

Q: What about the MIC95 [13] of the same compound?
A: 250 µM (≈ 113 µg/mL)

Q: And the MIC [14]?
A: 8 µM (≈ 3.61 µg/mL)

Q: And the Activity [15]?
A: inactive

Q: And the MIC95 [16]?
A: > 500 µM

Q: What about the MIC80 [17] of the same compound?
A: > 500 µM

Q: What about the IC50 [18] of the same compound?
A: 5.68 µM

Q: And the MIC50 [19]?
A: > 500 µM

Q: What about the MIC80 [20] of the same compound?
A: > 500 µM

Q: And the MIC80 [21]?
A: > 500 µM

Q: What about the MIC95 [22] of the same compound?
A: 500 µM (≈ 226 µg/mL)

Q: What about the MIC [23] of the same compound?
A: 8 µM (≈ 3.61 µg/mL)

Q: And the MIC [24]?
A: 8 µM (≈ 3.61 µg/mL)

Q: And the Activity [25]?
A: inactive

Q: And the MIC95 [26]?
A: 500 µM (≈ 226 µg/mL)

Q: What about the Activity [27] of the same compound?
A: inactive

Q: What about the Activity [28] of the same compound?
A: inactive

Q: And the MIC [29]?
A: 8 µM (≈ 3.61 µg/mL)

Q: What about the MIC50 [30] of the same compound?
A: > 500 µM

Q: What about the MIC [31] of the same compound?
A: 2 µM (≈ 0.904 µg/mL)

Q: And the MIC80 [32]?
A: > 500 µM

Q: And the Activity [33]?
A: inactive

Q: What about the MIC50 [34] of the same compound?
A: > 500 µM

Q: And the MIC95 [35]?
A: > 500 µM

Q: What about the MIC50 [36] of the same compound?
A: > 500 µM
